Experimental findings from ChEMBL document CHEMBL1123492, “Carboxyl-modified amino acids and peptides as protease inhibitors” (J Med Chem, 1986) are described below.

Substrate in the data set: O=C(CNC(=O)OCc1ccccc1)Oc1ccc([N+](=O)[O-])cc1
Kind of data set: Michaelis constant against papain. The note with it: Carica papaya. In short, it runs like this:
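Papain activated 45 min at 25 °C in 50 mM phosphate pH 6.2 with 1 mM EDTA and 0.25 mM cysteine, made fresh daily. N-Cbz-Gly p-nitrophenyl ester hydrolysis at 25 °C read at 340 nm (Δε 6000 M⁻¹ cm⁻¹), corrected for nonenzymic hydrolysis. Compounds in acetonitrile or DMF, final <2.5% v/v. Reversible Ki by Lineweaver–Burk; irreversible Ki and k2 by Kitz–Wilson.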

B1: Papain (Carica papaya), P00784 (protein)
chain: MAMIPSISKLLFVAICLFVYMGLSFGDFSIVGYSQNDLTSTERLIQLFESWMLKHNKIYKNIDEKIYRFEIFKDNLKYIDETNKKNNSYWLGLNVFADMSNDEFKEKYTGSIAGNYTTTELSYEEVLNDGDVNIPEYVDWRQKGAVTPVKNQGSCGSCWAFSAVVTIEGIIKIRTGNLNEYSEQELLDCDRRSYGCNGGYPWSALQLVAQYGIHYRNTYPYEGVQRYCRSREKGPYAAKTDGVRQVQPYNEGALLYSIANQPVSVVLEAAGKDFQLYRGGIFVGPCGNKVDHAVAAVGYGPNYILIKNSWGTGWGENGYIRIKRGTGNSYGVCGLYTSSFYPVKN
As to B1, the Michaelis constant (Km) – broadly, the substrate concentration at which the rate is half of its maximum – turned out to be 10.3 µM.
